“Also recorded” adds a separate entry of the source. Each block holds one molecule with its values, some of them ahead of it.
Key:
[1] = test system: brain capillary endothelial cells and astrocytes; details: cited from earlier work; for % of initial radioactivity in the abluminal medium: same bovine BBB model
[2] = test system: hBLECs of the human BBB model; experiment: Toxicity assessment: hBLEC monolayer tightness by Lucifer yellow permeability; assay type: cell-based
How it was run: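 Integrity check run alongside transport, on PET inserts in Ringer–HEPES (pH 7.4, 37 °C). Lucifer yellow added luminally with test lipid (1 and 10 µM) or 1% DMSO as toxicity control. Abluminal sampled at 30–180 min, luminal at 180 min. Fluorescence read at ex 490/em 525 nm. Permeability divided by 1.12 cm² insert area gives Pe (cm/min), compared with untreated cells. Mean ± SD, n = 3.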

[3] = Passage / apparent permeability across hBLEC monolayer; assay type: in vitro ADME, human; details: human, pH 7.4, apparent coefficient permeability (Papp), 10 μM, 180 min after transport across hBLECs
How it was run: (§1)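 Test lipid at 1 or 10 µM in 500 µL Ringer–HEPES (pH 7.4) on the luminal side of hBLEC/pericyte co-culture inserts. Inserts moved to fresh 1.5 mL buffer wells at 30, 60, 120 and 180 min. Media lipids extracted by Bligh–Dyer and quantified by C18 LC-MS. %/min = quantity crossed ÷ initial luminal quantity ÷ time. Papp calculated per an earlier method. Mean ± SD, n = 3.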

hBLECs [4] = experiment: as above; assay type: in vitro ADME, human
How it was run: as §1

hBLECs [5] = experiment: Intracellular accumulation in hBLECs, LC-MS; assay type: in vitro ADME, human; details: 180 min after incubation
How it was run: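 Human BBB model: cord-blood CD34+-derived endothelial cells on PET inserts, co-cultured ≥6 days with brain pericytes (37 °C, 5% CO2) to give hBLECs. Test lipid at 1 or 10 µM in 500 µL Ringer–HEPES (pH 7.4), luminal side, for 180 min. Cell lipids extracted by Folch method, quantified by C18 LC-MS, and expressed as % of initial concentration. Triplicates.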

brain = details: 20-days-old rats, tail vein perfusion 30 s; cited from earlier work
brain DHA = details: normal adult mice, dietary; cited from earlier work

Molecule: CC/C=C\C/C=C\C/C=C\C/C=C\C/C=C\C/C=C\CCC(=O)OC(COC(C)=O)COP(=O)([O-])OCC[N+](C)(C)C (stereo not drawn) [AceDoPC, 1-acetyl,2-docosahexaenoyl-glycerophosphocholine]
% of initial radioactivity in the abluminal medium [1]: 7.5%

Molecule: CC/C=C\C/C=C\C/C=C\C/C=C\C/C=C\C/C=C\CCC(=O)O[C@H](COC(=O)CCCCCCCCCCCCCCC)COP(=O)([O-])OCC[N+](C)(C)C [PC-DHA, 1-palmitoyl,2-docosahexaenoyl-sn-glycero-3-phosphatidylcholine]
% of initial radioactivity in the abluminal medium [1]: 4%

Papp at 180 min, 10 μM [3]: 260 nm/s
percentage of passage per min (lipids recovered in abluminal medium) (hBLECs [4]; 10 μM, 30 min post-incubation): 0.54%
percentage of passage per min (lipids recovered in abluminal medium) (hBLECs [4]; 10 μM, 120 min post-incubation): 0.40%
apparent coefficient permeability (Papp) (hBLECs [4]; 10 μM, 180 min after transport across hBLECs): 260.4 nm/s
percentage of passage per minute (constant) (hBLECs [4]; constant over the 180 min transport): around 0.5 % per minute
intracellular accumulation in hBLECs (hBLECs [5]; 10 μM): 3.11 ± 1.24%
Molecule: CC/C=C\C/C=C\C/C=C\C/C=C\C/C=C\C/C=C\CCC(=O)O [DHA, Docosahexaenoic acid]
toxicity towards hBLECs (from LY permeability) ([2]; 10 μM): absence of toxicity
intracellular accumulation in hBLECs (hBLECs [5]; 1 μM): lower than the limit of detection; also recorded: under the limit of quantification
recovered in the brain, % of injected radioactivity (brain): 0.3–0.4%
% of initial radioactivity in abluminal medium ([1]; 5 μM, incubation 240 min): 5%
% of initial radioactivity in the abluminal medium [1]: 4.5%
increase of levels of brain DHA (brain DHA): did not significantly increase

Molecule: Lucifer Yellow
BBB permeability to Lucifer yellow (control permeability) ([2]; control cells, absence of test lipids, 180 min): 0.55 ± 0.06 x 10^−3 cm min^−1

From PMC11483317 (Heliyon, 2024)
